What was measured:
[1] = AUC (0 to t) in male Sprague-Dawley rat at 1000 mg/kg, po measured on day 14; assay type: ADME, organism-based; set-up: dose 1000 mg/kg, route oral; settings: plasma
Procedure, shortened: (§1)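 Sprague–Dawley rats, 5 weeks old at arrival, both sexes. Given the compound by oral gavage once daily for 14 days at 0, 250, 500 or 1000 mg/kg/day, with 0.5% methylcellulose as vehicle. Toxicokinetic parameters were determined on Day 1 and Day 14.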

[2] = Metabolic stability in human liver microsomes assessed as compound remaining after 1 hr relative to control; assay type: ADME; settings: read-out: Stability
Procedure, shortened: (§2)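 Liver microsomes from mouse, dog or human were incubated with compound for 1 h, and the percentage of compound remaining was determined.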

[3] = Clearance in ICR mouse at 3 mg/kg, iv and 10 mg/kg, po; assay type: ADME, organism-based; settings: in vivo
Procedure, shortened: (§3)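 Male ICR mice and 7-week-old SD rats received a 3 mg/kg intravenous bolus or a 10 mg/kg oral gavage dose. Plasma was deproteinized with acetonitrile (2 volumes) and compound measured by HPLC. Parameters came from noncompartmental analysis.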

[4] = Cmax in male Sprague-Dawley rat at 1000 mg/kg, po measured on day 1; assay type: ADME, organism-based; set-up: dose 1000 mg/kg, route oral; settings: in vivo; procedure, shortened: as §1
[5] = Tmax in ICR mouse at 3 mg/kg, iv and 10 mg/kg, po; assay type: ADME, organism-based; settings: in vivo
Procedure, shortened: (§4)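 Male ICR mice and 7-week-old SD rats received a 3 mg/kg iv bolus or a 10 mg/kg oral gavage dose. Plasma was precipitated with 2 volumes of acetonitrile and analysed by HPLC. Parameters came from noncompartmental analysis.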

[6] = AUC in Sprague-Dawley rat at 3 mg/kg, iv and 10 mg/kg, po; assay type: ADME, organism-based; settings: plasma; procedure, shortened: as §3
[7] = Elimination half life in Sprague-Dawley rat at 3 mg/kg, iv and 10 mg/kg, po; assay type: ADME, organism-based; settings: in vivo, read-out: beta t1/2 (converted); procedure, shortened: as §3
[8] = Mean residence time in ICR mouse at 3 mg/kg, iv and 10 mg/kg, po; assay type: ADME, organism-based; settings: in vivo; procedure, shortened: as §4
[9] = Cmax in female Sprague-Dawley rat at 250 mg/kg, po measured on day 1; assay type: ADME, organism-based; set-up: dose 250 mg/kg, route oral; settings: in vivo; procedure, shortened: as §1
[10] = AUC (0 to t) in male Sprague-Dawley rat at 250 mg/kg, po measured on day 1; assay type: ADME, organism-based; set-up: dose 250 mg/kg, route oral; settings: plasma; procedure, shortened: as §1
Rattus norvegicus [11] = test: Toxicity in Sprague-Dawley rat assessed as seminiferous tubule degeneration at 250 to 1000 mg/kg, po by hematoxylin and eosin staining-based microscopy; assay type: organism-based; set-up: dose 250-1000 mg/kg, route oral; settings: in vivo
Procedure, shortened: (§5)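 Sprague–Dawley rats of both sexes, 5 weeks old at arrival, received daily oral gavage at 0, 250, 500 or 1000 mg/kg/day for 14 days. Vehicle was 0.5% methylcellulose at 10 mL/kg. Toxicokinetics were taken on Day 1 and Day 14. Necropsy was by Day 15. Testis was fixed in modified Davidson's fixative, paraffin-sectioned and H&E-stained, with histopathology on control and high-dose groups only.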

[12] = Tmax in male Sprague-Dawley rat at 250 mg/kg, po measured on day 1; assay type: ADME, organism-based; set-up: dose 250 mg/kg, route oral; settings: in vivo; procedure, shortened: as §5
[13] = AUC (0 to t) in male Sprague-Dawley rat at 250 mg/kg, po measured on day 14; assay type: ADME, organism-based; set-up: dose 250 mg/kg, route oral; settings: plasma; procedure, shortened: as §1
[14] = Tmax in male Sprague-Dawley rat at 1000 mg/kg, po measured on day 1; assay type: ADME, organism-based; set-up: dose 1000 mg/kg, route oral; settings: in vivo; procedure, shortened: as §5
MIN6 = test: Increase in 11 mM glucose-stimulated insulin secretion in mouse MIN6 cells measured for 1 hr by ELISA; assay type: functional
Rattus norvegicus [15] = test: Toxicity in Sprague-Dawley rat assessed as multinucleated giant cells in testis at 250 to 1000 mg/kg, po by hematoxylin and eosin staining-based microscopy; assay type: organism-based; set-up: dose 250-1000 mg/kg, route oral; settings: in vivo; procedure, shortened: as §5
Salmonella typhimurium [16] = test: Cytotoxicity in Salmonella typhimurium TA98 at 1.5 to 5000 ug/plate in absence of S9 fraction; assay type: organism-based; settings: salmonella enterica subsp. enterica serovar typhimurium
Procedure, shortened: (§6)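 Ames reverse mutation test by direct plate incorporation in S. typhimurium TA98 and TA100, with or without Aroclor 1254-induced rat liver S9 mix. Compound in DMSO at 1.5–5000 µg/plate, plated in top agar, incubated 37 °C for about 50 h, then revertant colonies counted. Plates were checked for precipitation and cytotoxicity. A positive was a reproducible, dose-related increase in revertants of more than 2-fold.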

Cytochrome P450 2D6 = Cytochrome P450 2D6 (Homo sapiens, UniProt P10635); test: Inhibition of CYP2D6 in human liver microsomes; assay type: ADME
Sequence of Cytochrome P450 2D6 (P10635 whole entry): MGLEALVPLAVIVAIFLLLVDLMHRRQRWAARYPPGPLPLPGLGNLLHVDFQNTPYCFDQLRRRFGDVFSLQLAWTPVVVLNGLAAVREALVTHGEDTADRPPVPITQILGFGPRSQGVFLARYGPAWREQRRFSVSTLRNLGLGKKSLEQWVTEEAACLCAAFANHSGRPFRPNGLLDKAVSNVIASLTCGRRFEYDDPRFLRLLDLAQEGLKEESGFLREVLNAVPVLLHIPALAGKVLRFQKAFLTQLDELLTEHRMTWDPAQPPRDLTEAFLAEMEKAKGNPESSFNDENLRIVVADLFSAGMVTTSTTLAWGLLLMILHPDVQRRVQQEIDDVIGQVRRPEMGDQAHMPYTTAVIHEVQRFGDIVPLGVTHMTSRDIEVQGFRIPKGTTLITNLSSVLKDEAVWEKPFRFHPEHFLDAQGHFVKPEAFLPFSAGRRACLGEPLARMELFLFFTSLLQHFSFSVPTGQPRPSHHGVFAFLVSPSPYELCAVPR
Procedure, shortened: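 Pooled human liver microsomes at 0.25 mg/mL, each with a CYP-selective substrate and test compound up to 25 µM, preincubated at 37 °C. It is stopped on ice with ice-cold acetonitrile and centrifuged, and the supernatant is analysed by LC–MS/MS.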

[17] = Cmax in female Sprague-Dawley rat at 1000 mg/kg, po measured on day 14; assay type: ADME, organism-based; set-up: dose 1000 mg/kg, route oral; settings: in vivo; procedure, shortened: as §1
[18] = Cmax in male Sprague-Dawley rat at 250 mg/kg, po measured on day 14; assay type: ADME, organism-based; set-up: dose 250 mg/kg, route oral; settings: in vivo; procedure, shortened: as §1
Hexokinase-4 = molecular target: T1, Hexokinase-4 (Homo sapiens, UniProt P35557); test: Activation of recombinant human pancreatic glucokinase using 10 mM glucose by spectrophotometry
T1 sequence (P35557 whole entry): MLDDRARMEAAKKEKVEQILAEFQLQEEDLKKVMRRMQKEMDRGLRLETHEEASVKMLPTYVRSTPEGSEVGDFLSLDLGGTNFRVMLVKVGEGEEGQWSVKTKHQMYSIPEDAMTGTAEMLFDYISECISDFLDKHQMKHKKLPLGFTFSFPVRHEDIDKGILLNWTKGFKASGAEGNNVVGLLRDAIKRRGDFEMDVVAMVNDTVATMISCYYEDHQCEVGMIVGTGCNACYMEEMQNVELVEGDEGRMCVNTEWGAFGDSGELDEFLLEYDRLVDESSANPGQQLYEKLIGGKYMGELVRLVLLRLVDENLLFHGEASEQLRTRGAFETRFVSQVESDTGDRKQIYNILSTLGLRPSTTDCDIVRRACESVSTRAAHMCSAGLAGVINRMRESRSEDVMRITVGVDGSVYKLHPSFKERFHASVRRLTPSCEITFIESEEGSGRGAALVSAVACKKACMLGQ
Procedure, shortened: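 Purified recombinant human pancreatic glucokinase, compounds in DMSO. Buffer: 25 mM HEPES pH 7.4, 10 mM glucose, 25 mM KCl, 1 mM MgCl2, 1 mM DTT, 1 mM ATP, 1 mM NADP, 2.5 U/mL G6PDH. Activity was expressed against DMSO-only control (100%). EC50 came from 12 concentrations fitted to a variable-slope sigmoidal curve. Values are means of three duplicate runs.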

Mus musculus = test: Toxicity in fasting C57BL/J6 mouse assessed as glucose lowering effect at 50 mg/kg, po after 30 to 360 mins; assay type: organism-based; set-up: dose 50 mg/kg, route oral; settings: in vivo
Procedure, shortened: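 Eight-week-old male C57BL/6 mice were fasted 6 h with free access to water, then dosed orally with compound or 0.5% methylcellulose vehicle, with no glucose challenge. Blood glucose was followed up to 360 min, n = 6 per group.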

[19] = AUC (0 to t) in female Sprague-Dawley rat at 250 mg/kg, po measured on day 14; assay type: ADME, organism-based; set-up: dose 250 mg/kg, route oral; settings: plasma; procedure, shortened: as §1
[20] = Metabolic stability in mouse liver microsomes assessed as compound remaining after 1 hr relative to control; assay type: ADME; settings: read-out: Stability; procedure, shortened: as §2
Salmonella typhimurium [21] = test: Genotoxicity in Salmonella typhimurium TA98 assessed as increase in number of revertants at 1.5 to 5000 ug/plate by Ames test in absence of S9 fraction; assay type: toxicity, organism-based; settings: salmonella enterica subsp. enterica serovar typhimurium; procedure, shortened: as §6
Salmonella typhimurium [22] = test: Cytotoxicity in Salmonella typhimurium TA100 at 1.5 to 5000 ug/plate in presence of S9 fraction; assay type: organism-based; settings: salmonella enterica subsp. enterica serovar typhimurium; procedure, shortened: as §6

AUC(0-t) [1]: 25000 ng·h/mL | remaining at 1 h [2]: > 60% | clearance [3]: 3.33 mL/min/kg | Cmax [4]: 4250 ng/mL | Tmax [5]: 15 min | AUC [6]: 3800 ng·h/mL | half-life [7]: 18 min | MRT [8]: 55.2 min | Cmax [9]: 3450 ng/mL | AUC(0-t) [10]: 13100 ng·h/mL | Tmax [12]: 162 min | AUC(0-t) [13]: 8180 ng·h/mL | Tmax [14]: 240 min | inhibition (INH) (Cytochrome P450 2D6): Not Active | Cmax [17]: 5210 ng/mL | Cmax [18]: 1820 ng/mL | EC50 (Hexokinase-4): 315 nM | AUC(0-t) [19]: 17600 ng·h/mL | remaining at 1 h [20]: > 60%
Compound: COCCOCn1ccc(NC(=O)c2cc(Oc3ccc(S(C)(=O)=O)cc3)cc(-c3ncccc3C)c2)n1
Activity (Rattus norvegicus [11]): Non-toxic | fold change (FC) (MIN6): 9 | Activity (Rattus norvegicus [15]): Non-toxic | Activity (Salmonella typhimurium [16]): Non-toxic | Activity (Mus musculus): Toxic | Activity (Salmonella typhimurium [21]): Non-toxic | Activity (Salmonella typhimurium [22]): Non-toxic

From ChEMBL document CHEMBL3232870, “Discovery of 3-(4-methanesulfonylphenoxy)-N-[1-(2-methoxy-ethoxymethyl)-1H-pyrazol-3-yl]-5-(3-methylpyridin-2-yl)-benzamide as a novel glucokinase activator (GKA) for the treatment of type 2 diabetes mellitus” (Bioorg Med Chem, 2014)
